Series [1] in a line: Solubility in 5% mannitol. The class given is physicochemical.
Series [2] addresses T1, Gonadotropin-releasing hormone receptor (Homo sapiens, UniProt P30968).
T1 sequence (P30968 whole entry): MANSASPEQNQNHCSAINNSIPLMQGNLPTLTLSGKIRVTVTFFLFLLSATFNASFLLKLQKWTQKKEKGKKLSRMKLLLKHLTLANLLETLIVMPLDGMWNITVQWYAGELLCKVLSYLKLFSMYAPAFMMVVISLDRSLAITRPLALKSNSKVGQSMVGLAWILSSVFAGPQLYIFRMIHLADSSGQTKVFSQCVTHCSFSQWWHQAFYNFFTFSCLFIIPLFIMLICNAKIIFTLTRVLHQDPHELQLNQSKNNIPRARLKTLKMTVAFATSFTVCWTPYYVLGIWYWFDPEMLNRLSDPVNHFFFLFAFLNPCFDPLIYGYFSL
Briefly: Antagonist activity at human GnRHR expressed in HEK293 cells assessed as inhibition of GnRH-induced luciferase response by reporter gene assay. In kind it is functional, cell-based. The essentials: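 HEK293 cells stably expressing cloned human GnRHR and an LH alpha-subunit-promoter luciferase reporter, plated overnight. Compound in 1% DMSO was added 10 min before GnRH (1 nM final), then ≥5 h at 37 °C, 5% CO2, then luminescence. 11 half-log concentrations in duplicate. IC50 from four-parameter logistic fit, reported as geometric mean of ≥2 experiments.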
(A reporter such as luciferase makes a cellular process visible.)

Series [3] concerns the target T2, Gonadotropin-releasing hormone receptor (Rattus norvegicus, UniProt P30969).
T2 sequence (P30969 whole entry): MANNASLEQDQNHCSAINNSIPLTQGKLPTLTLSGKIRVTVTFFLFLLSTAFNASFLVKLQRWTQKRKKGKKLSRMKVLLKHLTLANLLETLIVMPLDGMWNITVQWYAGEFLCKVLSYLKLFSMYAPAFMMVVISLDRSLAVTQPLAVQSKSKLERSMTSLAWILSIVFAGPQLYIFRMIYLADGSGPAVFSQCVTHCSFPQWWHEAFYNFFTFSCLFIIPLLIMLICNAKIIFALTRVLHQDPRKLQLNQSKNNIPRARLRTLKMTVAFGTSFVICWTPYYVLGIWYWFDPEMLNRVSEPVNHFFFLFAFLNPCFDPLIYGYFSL
Briefly: Antagonist activity at rat GnRHR expressed in HEK293 cells assessed as inhibition of GnRH-induced luciferase response by reporter gene assay. In kind it is functional, cell-based. The essentials:
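Rat GnRHR stably expressed in HEK293 cells, transiently transfected with an NFAT-responsive luciferase reporter, plated after 16 h and assayed next day. Compound in 1% DMSO was given 10 min before 1 nM GnRH (final), ≥5 h at 37 °C, then luminescence. Duplicates at 11 half-log concentrations. IC50 by four-parameter logistic fit, geometric mean of ≥2 experiments.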

The next series has as its system Rattus norvegicus. Description: Inhibition of plasma testosterone levels in Sprague-Dawley rat at 19.6 uM, sc by enzyme-linked immunosorbent assay. The class given is functional. The essentials:
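Intact adult male Sprague-Dawley rats (275–310 g, 3 per group) received subcutaneous mini-pumps for seven days. Solutions were in 1:3 DMSO/water: 19.6 μM (~0.66 nM/day/kg), or 9.8 μM (~0.33 nM/day/kg). Sham-operated controls. Plasma was sampled on days 3–7 and testosterone measured by ELISA. Values are means of days 4–7.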

Series [4] can be described thus: Ratio of IC50 for rat GnRHR to IC50 for human GnRHR in HEK293 cells. The class given is functional.
Series [5] concerns the target T3, Gonadotropin-releasing hormone receptor (Homo sapiens) (UniProt P30968).
T3 sequence (whole entry): T1 sequence (P30968 whole entry)
Briefly: Antagonist activity at human GnRHR expressed in COS7 cells assessed as inhibition of GnRH-stimulated inositol phosphate production after 2 hrs. The class given is functional, cell-based. The following applies: COS-7, filed as antagonist. The essentials:
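COS-7 cells transiently transfected with WT hGnRH-R cDNA, labelled 18 h at 37 °C with 4 μCi/mL [3H]myo-inositol in inositol-free DMEM. Cells were washed in medium with 5 mM LiCl, then co-incubated 2 h at 37 °C with 10−8 M GnRH plus analogue at 10−8 to 10−5 M. IP was measured by Dowex anion-exchange and scintillation counting. Triplicate, repeated three or more times.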

As a reminder, the solubility is the dissolved amount per volume that the medium holds. A low value points to little dissolved substance. As a reminder, the IC50 is the concentration that gives 50% inhibition.

Converted amounts (≈) assume the structure as drawn.

For the molecule `CC(=O)Nc1ccc(C[C@H](NC(=O)[C@@H](NC(=O)[C@@H](Cc2cccnc2)NC(=O)[C@@H](Cc2ccc(Cl)cc2)NC(=O)[C@@H](Cc2ccc3ccccc3c2)NC(C)=O)[S+](C)[O-])C(=O)N[C@H](Cc2ccc(NC(C)=O)cc2)C(=O)N[C@@H](CC(C)C)C(=O)N[C@@H](CCCCNC(C)C)C(=O)N2CCC[C@H]2C(=O)N[C@H](C)C(N)=O)cc1` (some centres undefined), the solubility in series [1] came to 50 mg/mL (≈ 31.9 mM). Moreover, the IC50 in series [2] is recorded as 4.6 nM (antagonist).

For the molecule `CS[C@H](NC(=O)[C@@H](Cc1cccnc1)NC(=O)[C@@H](Cc1ccc(Cl)cc1)NC(=O)[C@@H](Cc1ccc2ccccc2c1)NC(C)=O)C(=O)N[C@@H](Cc1ccc(NC(C)=O)cc1)C(=O)N[C@H](Cc1ccc(NC(C)=O)cc1)C(=O)N[C@@H](CC(C)C)C(=O)N[C@@H](CCCCNC(C)C)C(=O)N1CCC[C@H]1C(=O)N[C@H](C)C(N)=O`, the IC50 is on record as 2.4 nM (antagonist) in series [3] and 1.2 nM (antagonist) in series [2]. Besides, the Plasma testosterone level with Rattus norvegicus came out at 1.99 ng/mL. Also, the “Ratio IC50” value in series [4] is 2. The amount in solution in series [1] (solubility) came to 50 mg/mL (≈ 32.3 mM). Also, the Activity entry in series [5] was “Antagonist”.

Take `CC(=O)Nc1ccc(C[C@H](NC(=O)[C@H](CO)NC(=O)[C@@H](Cc2cccnc2)NC(=O)[C@@H](Cc2ccc(Cl)cc2)NC(=O)[C@@H](Cc2ccc3ccccc3c2)NC(C)=O)C(=O)N[C@H](Cc2ccc(NC(C)=O)cc2)C(=O)N[C@H](SC(C)C)C(=O)N[C@@H](CCCCNC(C)C)C(=O)N2CCC[C@H]2C(=O)N[C@H](C)C(N)=O)cc1`: in series [1], the concentration in solution (solubility) came to 50 mg/mL (≈ 32.2 mM). Further, the Activity result in series [5] is “Antagonist”. The IC50 in series [2] is recorded as 0.81 nM (antagonist).

In turn, `CC(=O)Nc1ccc(C[C@H](NC(=O)[C@H](CO)NC(=O)[C@@H](Cc2cccnc2)NC(=O)[C@@H](Cc2ccc(Cl)cc2)NC(=O)[C@@H](Cc2ccc3ccccc3c2)NC(C)=O)C(=O)N[C@H](Cc2ccc(NC(C)=O)cc2)C(=O)N[C@@H](C(=O)N[C@@H](CCCCNC(C)C)C(=O)N2CCC[C@H]2C(=O)N[C@H](C)C(N)=O)[S+]([O-])C(C)C)cc1` (some centres undefined) gave a solubility in series [1] of 50 mg/mL (≈ 31.9 mM). Also, in series [2], the IC50 is recorded as 3 nM (antagonist).

Turning to `CC(=O)Nc1ccc(C[C@H](NC(=O)[C@H](NC(=O)[C@@H](Cc2cccnc2)NC(=O)[C@@H](Cc2ccc(Cl)cc2)NC(=O)[C@@H](Cc2ccc3ccccc3c2)NC(C)=O)[S+](C)[O-])C(=O)N[C@H](Cc2ccc(NC(C)=O)cc2)C(=O)N[C@@H](CC(C)C)C(=O)N[C@@H](CCCCNC(C)C)C(=O)N2CCC[C@H]2C(=O)N[C@H](C)C(N)=O)cc1` (some centres undefined), the solubility in series [1] came to 50 mg/mL (≈ 31.9 mM). The IC50 in series [2] is 6.9 nM (antagonist).

On to `CC(=O)Nc1ccc(C[C@H](NC(=O)[C@H](CO)NC(=O)[C@@H](CCC(N)=O)NC(=O)[C@@H](Cc2ccc(Cl)cc2)NC(=O)[C@@H](Cc2ccc3ccccc3c2)NC(C)=O)C(=O)N[C@H](Cc2ccc(NC(C)=O)cc2)C(=O)N[C@@H](SC(C)C)C(=O)N[C@@H](CCCCNC(C)C)C(=O)N2CCC[C@H]2C(=O)N[C@H](C)C(N)=O)cc1`, for which the solubility in series [1] stood at 50 mg/mL (≈ 32.7 mM). Further, the IC50 in series [2] is 6.2 nM (antagonist).

In turn, `CC(=O)Nc1ccc(C[C@H](NC(=O)[C@H](CO)NC(=O)[C@@H](CCC(N)=O)NC(=O)[C@@H](Cc2ccc(Cl)cc2)NC(=O)[C@@H](Cc2ccc3ccccc3c2)NC(C)=O)C(=O)N[C@H](Cc2ccc(NC(C)=O)cc2)C(=O)N[C@@H](C(=O)N[C@@H](CCCCNC(C)C)C(=O)N2CCC[C@H]2C(=O)N[C@H](C)C(N)=O)[S+]([O-])C(C)C)cc1` (some centres undefined) came in with a solubility in series [1] of 50 mg/mL (≈ 32.3 mM). Further, the IC50 in series [2] is recorded as 85 nM (antagonist).

Take `CC(=O)Nc1ccc(C[C@H](NC(=O)[C@H](CO)NC(=O)[C@@H](CCC(N)=O)NC(=O)[C@@H](Cc2ccc(Cl)cc2)NC(=O)[C@@H](Cc2ccc3ccccc3c2)NC(C)=O)C(=O)N[C@H](Cc2ccc(NC(C)=O)cc2)C(=O)N[C@H](SC(C)C)C(=O)N[C@@H](CCCCNC(C)C)C(=O)N2CCC[C@H]2C(=O)N[C@H](C)C(N)=O)cc1`: in series [1], the concentration in solution (solubility) came to 50 mg/mL (≈ 32.7 mM). In addition, the IC50 in series [2] was 39 nM (antagonist).

Regarding `CC(=O)Nc1ccc(C[C@H](NC(=O)[C@H](CO)NC(=O)[C@@H](Cc2cccnc2)NC(=O)[C@@H](Cc2ccc(Cl)cc2)NC(=O)[C@@H](Cc2ccc3ccccc3c2)NC(C)=O)C(=O)N[C@H](Cc2ccc(NC(C)=O)cc2)C(=O)N[C@@H](CC(C)C)C(=O)N[C@@H](CCCCNC(C)C)C(=O)N2CCC[C@H]2C(=O)N[C@@H](C(N)=O)[S+](C)[O-])cc1` (some centres undefined), the concentration in solution in series [1] (solubility) came to 50 mg/mL (≈ 31.6 mM). Further, the IC50 in series [2] is given as 0.83 nM (antagonist).

Molecule `CC(=O)Nc1ccc(C[C@H](NC(=O)[C@H](CO)NC(=O)[C@@H](CCC(N)=O)NC(=O)[C@@H](Cc2ccc(Cl)cc2)NC(=O)[C@@H](Cc2ccc3ccccc3c2)NC(C)=O)C(=O)N[C@H](Cc2ccc(NC(C)=O)cc2)C(=O)N[C@H](C(=O)N[C@@H](CCCCNC(C)C)C(=O)N2CCC[C@H]2C(=O)N[C@H](C)C(N)=O)S(=O)(=O)C(C)C)cc1` registered a solubility in series [1] of 50 mg/mL (≈ 32 mM). The IC50 in series [2] was 3810 nM (antagonist).

As for `CS[C@@H](NC(=O)[C@@H](Cc1cccnc1)NC(=O)[C@@H](Cc1ccc(Cl)cc1)NC(=O)[C@@H](Cc1ccc2ccccc2c1)NC(C)=O)C(=O)N[C@@H](Cc1ccc(NC(C)=O)cc1)C(=O)N[C@H](Cc1ccc(NC(C)=O)cc1)C(=O)N[C@@H](CC(C)C)C(=O)N[C@@H](CCCCNC(C)C)C(=O)N1CCC[C@H]1C(=O)N[C@H](C)C(N)=O`, in series [1], the solubility came out at 50 mg/mL (≈ 32.3 mM). Besides, the Activity result in series [5] was “Antagonist”. Moreover, the IC50 in series [2] was 25 nM (antagonist).

In series [1], `CC(=O)Nc1ccc(C[C@H](NC(=O)[C@H](CO)NC(=O)[C@@H](CCC(N)=O)NC(=O)[C@@H](Cc2ccc(Cl)cc2)NC(=O)[C@@H](Cc2ccc3ccccc3c2)NC(C)=O)C(=O)N[C@H](Cc2ccc(NC(C)=O)cc2)C(=O)N[C@H](C(=O)N[C@@H](CCCCNC(C)C)C(=O)N2CCC[C@H]2C(=O)N[C@H](C)C(N)=O)[S+]([O-])C(C)C)cc1` (some centres undefined) displayed a solubility of 50 mg/mL (≈ 32.3 mM). Besides, the IC50 in series [2] is given as 13 nM (antagonist).

With `CC(=O)Nc1ccc(C[C@H](NC(=O)[C@H](CO)NC(=O)[C@@H](Cc2cccnc2)NC(=O)[C@@H](Cc2ccc(Cl)cc2)NC(=O)[C@@H](Cc2ccc3ccccc3c2)NC(C)=O)C(=O)N[C@H](Cc2ccc(NC(C)=O)cc2)C(=O)N[C@H](C(=O)N[C@@H](CCCCNC(C)C)C(=O)N2CCC[C@H]2C(=O)N[C@H](C)C(N)=O)[S+]([O-])C(C)C)cc1` (some centres undefined), the IC50 is on record as 3.2 nM (antagonist) in series [3] and 1.2 nM (antagonist) in series [2]. The same molecule came in with a Plasma testosterone level with Rattus norvegicus of 3.22 ng/mL. The “Ratio IC50” value in series [4] was found to be 2.67. In series [1], this molecule showed a solubility of 50 mg/mL (≈ 31.9 mM).

In series [1], `CC(=O)Nc1ccc(C[C@H](NC(=O)[C@H](CO)NC(=O)[C@@H](Cc2cccnc2)NC(=O)[C@@H](Cc2ccc(Cl)cc2)NC(=O)[C@@H](Cc2ccc3ccccc3c2)NC(C)=O)C(=O)N[C@H](Cc2ccc(NC(C)=O)cc2)C(=O)N[C@@H](CC(C)C)C(=O)N[C@@H](CCCCNC(C)C)C(=O)N2CCC[C@H]2C(=O)N[C@H](C(N)=O)[S+](C)[O-])cc1` (some centres undefined) returned a solubility of 50 mg/mL (≈ 31.6 mM). Besides, the IC50 in series [2] is 0.87 nM (antagonist).

`CC(=O)Nc1ccc(C[C@H](NC(=O)[C@H](CO)NC(=O)[C@@H](CCC(N)=O)NC(=O)[C@@H](Cc2ccc(Cl)cc2)NC(=O)[C@@H](Cc2ccc3ccccc3c2)NC(C)=O)C(=O)N[C@H](Cc2ccc(NC(C)=O)cc2)C(=O)N[C@@H](C(=O)N[C@@H](CCCCNC(C)C)C(=O)N2CCC[C@H]2C(=O)N[C@H](C)C(N)=O)S(=O)(=O)C(C)C)cc1` displayed a solubility in series [1] of 50 mg/mL (≈ 32 mM). In addition, the IC50 in series [2] is 2000 nM (antagonist).

(Values after ChEMBL document CHEMBL1147132, “Structure-activity relationship studies of gonadotropin-releasing hormone antagonists containing S-aryl/alkyl norcysteines and their oxidized derivatives” (J Med Chem, 2007).)
